Measured values as given in article PMC3640569 (Food biophysics, 2012).
In brackets after ≈: the same amount, converted by molar mass. Several values for one entry are separate records, joined by “and”; a condition that tells them apart may be missing. Equal values may be shown once. Entries after “also recorded” stand apart in the source; their conditions may differ.

Legend:
[1] = rat, 2 to 9 mg per day in a 71 kcal per day diet; cited from earlier work
In vitro digestion model = assay type: in vitro ADME; details: 20 wt% MCT nanoemulsion, 2.8 mM PMF, Fa-SSIF
Outline: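 A nanoemulsion (20 wt% MCT, 2 wt% Tween 20, 2.8 mM PMF) was added to fasted SSIF (100 mM NaCl, 5 mM CaCl₂, 5 mg/mL bile extract, 0.6 mg/mL lipase, 5 mM phosphate). It was equilibrated 10 min to 37 °C at pH 7.00, and lipolysis was started with pancreatic extract. pH was held by pH-stat with 2 M NaOH. Timed samples were stopped with 4-BBBA and centrifuged (4000 rpm, 30 min, RT). The supernatant micelle phase was diluted 1:10 in DMSO and read at 330 nm. Done in triplicate.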

[2] = cited from earlier work
[3] = Solubility of PMF in simulated small intestinal fluids; assay type: physicochemical; details: 0.05 % PVA or HPMC in SSIF
Outline: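 PMF in DMSO was mixed with buffer, fasted SSIF or fed SSIF (150 mM NaCl, 10 mM CaCl₂, 15 mg/mL bile, 2.4 mg/mL lipase), with or without 0.05 % PVA or HPMC. Samples were stirred constantly for 72 h at 37 °C and centrifuged to remove crystals. Soluble PMF in the supernatant was measured by UV-vis at 330 nm.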

Theoretical prediction = test: Theoretical prediction
Outline: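 Calculated, not measured: maximum PMF dissolvable in the oil-water system at equilibrium was derived with a mass-balance equation (Eq. 1). Inputs were the masses of solute, oil and water and the experimentally measured saturation concentrations of PMF in each carrier oil (thermal quenching) and in buffer (solvent injection), assuming oil-water partitioning.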

[4] = Aqueous phase solubility of PMF; assay type: physicochemical
Outline: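 Solvent injection: 1 % PMF in DMSO was injected into aqueous solutions of water-soluble polymers (0–5 %) or polymer-free buffer, giving a final 56 µM PMF. Mixtures were stirred at 120 rpm for 72 h at 25 °C, then centrifuged (4000 rpm, 15 min) to remove crystals. Supernatant PMF was read by UV-vis at 330 nm against a calibration curve. Runs were done in duplicate or triplicate and reported as mean ± SD.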

[5] = Oil-water partition coefficient estimated from saturation concentrations; assay type: physicochemical
[6] = Encapsulation of PMF in oil-in-water nanoemulsions; assay type: physicochemical
Outline: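 Oil phase was 1 wt% PMF dissolved in MCT at 90–100 °C. Aqueous phase was 2 wt% Tween 20 in 5 mM phosphate, pH 7.0. Both were kept above 50 °C, blended 2 min, then given five microfluidizer passes at 12,000 psi. Oil content was 2.5–20 % at a PMF:oil ratio of 1:100 (initial 0.56–5.6 mM). After storage, dispersed and total PMF (remixed sample) were measured by UV-vis at 330 nm.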

[7] = Organic phase solubility of PMF; assay type: physicochemical
Outline: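 Thermal quenching: weighed PMF was stirred into MCT or LCT (corn oil) for 1 h at 90–100 °C, cooled to 25 °C and held up to 72 h. Crystals were inspected visually and by optical microscopy. Saturation concentration was the mean of four measurements at the highest PMF loadings.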

COc1ccc(-c2cc(=O)c3c(OC)c(OC)c(OC)c(OC)c3o2)cc1OC [nobiletin]
anti-carcinogenic effect [1]: significant anti-carcinogenic effect

COc1ccc(-c2cc(=O)c3c(O)c(OC)c(OC)c(OC)c3o2)cc1 [PMF, 5-hydroxy-6,7,8,4'-tetramethoxy-flavone]
concentration of PMF in the micelle phase (In vitro digestion model; after 3 min digestion): around 3 µM | concentration of PMF in the micelle phase (In vitro digestion model; after 120 min digestion): around 16 µM | reported saturation level in pure water [2]: ≈ 0.9 µM | effect of water-soluble polymers on solubility in SSIFs [3]: little influence | soluble PMF at saturation predicted using Eq. 1 (Theoretical prediction; 2.5 % fat MCT nanoemulsion): 0.15 mM | soluble PMF at saturation predicted using Eq. 1 (Theoretical prediction; 5 % fat MCT nanoemulsion): 0.31 mM | soluble PMF at saturation predicted using Eq. 1 (Theoretical prediction; 10 % fat MCT nanoemulsion): 0.61 mM | soluble PMF at saturation predicted using Eq. 1 (Theoretical prediction; 20 % fat MCT nanoemulsion): 1.22 mM | saturation concentration calculated using Eq. 1 (Theoretical prediction; 20 wt% LCT nanoemulsion): 0.84 mM | PMF solubilized per 100 g of solution ([4]; 0.5 % HPMC aqueous phase): about 0.36 mg per 100 g | increase in PMF concentration in aqueous phase by water-soluble polymers ([4]; certain types and amounts of polymer (HPMC, PVA)): ~10 fold | saturation concentration in water / buffer solution ([4]; no polymer, 25 °C, 72 h): 0.93 µM and ≈ 0.93 µM | effect of polymer on aqueous solubility ([4]; polyethylene glycol (PEG)): ineffective at increasing solubility; also recorded: little effect | solubility kinetic at 72 h ([4]; pure buffer solution, 25 °C, aqueous buffer, kinetic from dmso stock): 0.33 µg/mL (≈ 0.921 µM) | effect of polymer on aqueous solubility ([4]; β-cyclodextrin (CD)): ineffective at increasing solubility; also recorded: little effect | oil-water partition coefficient KOW (=CSO*/CSW*) ([5]; LCT / buffer): about 4,520 | oil-water partition coefficient KOW (=CSO*/CSW*) ([5]; MCT / buffer): ~6,560 | encapsulation efficiency ([6]; 2.5 % fat (MCT), 20 days storage): 21% | encapsulated PMF in nanoemulsion ([6]; 2.5 % fat (MCT), initial 0.56 mM PMF, 20 days storage): ≈ 0.12 mM | encapsulation efficiency ([6]; 5 % fat (MCT), 20 days storage): 21% | encapsulated PMF in nanoemulsion ([6]; 5 % fat (MCT), initial 1.4 mM PMF, 20 days storage): ~0.29 mM | encapsulation efficiency ([6]; 10 % fat (MCT), 20 days storage): 20% | encapsulated PMF in nanoemulsion ([6]; 10 % fat (MCT), initial 2.8 mM PMF, 20 days storage): ~0.55 mM | encapsulation efficiency ([6]; 20 % fat (MCT), 20 days storage): 42% | encapsulated PMF in nanoemulsion ([6]; 20 % fat (MCT), initial 5.6 mM PMF, 20 days storage): ~2.33 mM | encapsulation efficiency ([6]; 20 wt% LCT, initial PMF 5.6 mM, 72 h): around 48% | encapsulation efficiency ([6]; 20 wt% MCT, initial PMF 5.6 mM, 72 h): ~69% | encapsulation efficiency ([6]; 20 wt% oil (LCT or MCT), initial PMF 0.56, 1.4 and 2.8 mM, 72 h): 75 to 100% | saturation concentration in the oil phase (CSO*) ([7]; LCT): around 1.55 mg/mL | saturation concentration in the oil phase (CSO*) ([7]; LCT (corn oil), 25 °C, 72 h storage): 4.2 mM and 4.2 ± 0.4 mM | saturation concentration in the oil phase (CSO*) ([7]; MCT): ~2.2 mg/mL | solubility at 72 h ([7]; oil phases (LCT, MCT), 25 °C, oil or lipid, thermodynamic from solid): 4 to 6 mM (≈ 1430 to 2150 µg/mL)
